# Laboratory results from ChEMBL document CHEMBL3751694, “1-Piperazinylphthalazines as potential VEGFR-2 inhibitors and anticancer agents: Synthesis and in vitro biological evaluation” (Eur J Med Chem, 2016).
# Test: Growth inhibition of human SW620 cells at 10 uM after 48 hrs by SRB method
# Assay type: functional
# Details: SW-620, 48 h, read-out: GI
# Summary of the method: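 NCI 56-line screen, single-dose primary assay at 10^-5 M. Cells grown in RPMI 1640 with 5% FBS and 2 mM L-glutamine, plated at 5000–40,000 cells/well and held 24 h at 37 °C, 5% CO2 before drug addition. Compound was given from DMSO stock, exposure 48 h, then TCA fixation and SRB staining with absorbance at 515 nm. % growth is taken relative to time-zero and untreated controls.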
structure (smiles),measurement,value
CCOC(=O)c1ccc(NC(=O)CN2CCN(c3nnc(-c4ccccc4)c4ccccc34)CC2)cc1,inhibition of growth at 10 µM,45%
